Assay [1] has as its target STE20-like serine/threonine-protein kinase (Homo sapiens) (UniProt Q9H2G2). The experiment in a line: Inhibition of SLK (unknown origin) at 1 uM by Ambit Kinomescan binding assay relative to control.
Assay [2] addresses Phosphatidylinositol 4,5-bisphosphate 3-kinase catalytic subunit alpha isoform (Homo sapiens) (UniProt P42336). Kind of assay: Inhibition of PIK3CA ATP labeling site in human A-375 cells at 0.5 uM by KiNativ Profiling analysis relative to control. The class given is cell-based.
For assay [3], the target named is Receptor tyrosine-protein kinase erbB-3 (Homo sapiens) (UniProt P21860). Kind of assay: Inhibition of HER3/ErbB3 Lys1 labeling site in human A-375 cells at 0.05 uM by KiNativ Profiling analysis relative to control. The class given is cell-based.
Chain of Receptor tyrosine-protein kinase erbB-3 (Homo sapiens) (P21860 whole entry): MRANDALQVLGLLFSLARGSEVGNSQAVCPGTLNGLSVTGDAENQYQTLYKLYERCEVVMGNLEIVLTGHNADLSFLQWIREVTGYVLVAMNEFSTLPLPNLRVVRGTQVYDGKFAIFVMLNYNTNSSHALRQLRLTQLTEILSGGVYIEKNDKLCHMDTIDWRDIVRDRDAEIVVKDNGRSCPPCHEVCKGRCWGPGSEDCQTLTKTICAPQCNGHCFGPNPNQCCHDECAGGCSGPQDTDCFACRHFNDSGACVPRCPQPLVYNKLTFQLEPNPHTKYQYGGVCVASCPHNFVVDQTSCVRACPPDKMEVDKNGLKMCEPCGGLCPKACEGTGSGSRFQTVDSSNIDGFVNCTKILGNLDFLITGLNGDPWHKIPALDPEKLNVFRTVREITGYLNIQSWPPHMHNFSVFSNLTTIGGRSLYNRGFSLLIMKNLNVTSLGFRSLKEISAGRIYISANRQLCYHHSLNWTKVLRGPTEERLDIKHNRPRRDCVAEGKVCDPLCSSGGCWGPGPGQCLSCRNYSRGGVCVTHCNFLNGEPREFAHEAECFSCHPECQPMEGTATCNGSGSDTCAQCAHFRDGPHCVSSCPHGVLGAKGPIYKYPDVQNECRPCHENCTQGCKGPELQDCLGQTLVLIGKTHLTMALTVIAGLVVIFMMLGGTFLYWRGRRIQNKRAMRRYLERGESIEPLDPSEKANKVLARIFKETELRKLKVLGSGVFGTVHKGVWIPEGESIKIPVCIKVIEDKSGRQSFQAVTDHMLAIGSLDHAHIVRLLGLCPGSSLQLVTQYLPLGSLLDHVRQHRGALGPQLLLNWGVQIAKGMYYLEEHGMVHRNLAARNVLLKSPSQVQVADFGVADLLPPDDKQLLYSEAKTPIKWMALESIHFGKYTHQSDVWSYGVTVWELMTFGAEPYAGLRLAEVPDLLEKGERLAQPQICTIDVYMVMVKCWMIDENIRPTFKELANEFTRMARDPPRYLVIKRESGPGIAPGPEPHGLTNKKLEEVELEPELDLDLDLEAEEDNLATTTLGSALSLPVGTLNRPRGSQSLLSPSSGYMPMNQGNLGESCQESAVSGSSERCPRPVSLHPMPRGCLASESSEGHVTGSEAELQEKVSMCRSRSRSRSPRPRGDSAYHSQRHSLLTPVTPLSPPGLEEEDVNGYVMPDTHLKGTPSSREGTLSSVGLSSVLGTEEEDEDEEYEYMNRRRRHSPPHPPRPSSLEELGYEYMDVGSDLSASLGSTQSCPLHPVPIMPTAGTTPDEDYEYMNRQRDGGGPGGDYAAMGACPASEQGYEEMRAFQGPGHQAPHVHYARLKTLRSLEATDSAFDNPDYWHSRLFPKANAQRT
Assay [4] addresses Cyclin-dependent kinase-like 1 (Homo sapiens) (UniProt Q00532). Kind of assay: Inhibition of CDKL1 (unknown origin) at 1 uM by Ambit Kinomescan binding assay relative to control; values are per cent of control.
The target in assay [5] is Ephrin type-A receptor 4 (Homo sapiens) (UniProt P54764). Kind of assay: Inhibition of EPHA4 (unknown origin) at 1 uM by Ambit Kinomescan binding assay relative to control; values are per cent of control.
Assay [6] has as its target Rho-associated protein kinase 2 (Homo sapiens) (UniProt O75116). Kind of assay: Inhibition of ROCK2 Lys2 labeling site in human A-375 cells at 0.5 uM by KiNativ Profiling analysis relative to control. The class given is cell-based. A digest of the protocol: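 Live A375 melanoma cells treated with compound at 5 or 0.5 μM, then lysed. Lysate kinases were labeled with a lysine-reactive ATP or ADP-biotin probe. Inhibition was read as protection of labeling sites from the probe.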

The target in assay [7] is T1, Serine/threonine-protein kinase LATS1 (Homo sapiens) (UniProt O95835).
T1 sequence (whole entry): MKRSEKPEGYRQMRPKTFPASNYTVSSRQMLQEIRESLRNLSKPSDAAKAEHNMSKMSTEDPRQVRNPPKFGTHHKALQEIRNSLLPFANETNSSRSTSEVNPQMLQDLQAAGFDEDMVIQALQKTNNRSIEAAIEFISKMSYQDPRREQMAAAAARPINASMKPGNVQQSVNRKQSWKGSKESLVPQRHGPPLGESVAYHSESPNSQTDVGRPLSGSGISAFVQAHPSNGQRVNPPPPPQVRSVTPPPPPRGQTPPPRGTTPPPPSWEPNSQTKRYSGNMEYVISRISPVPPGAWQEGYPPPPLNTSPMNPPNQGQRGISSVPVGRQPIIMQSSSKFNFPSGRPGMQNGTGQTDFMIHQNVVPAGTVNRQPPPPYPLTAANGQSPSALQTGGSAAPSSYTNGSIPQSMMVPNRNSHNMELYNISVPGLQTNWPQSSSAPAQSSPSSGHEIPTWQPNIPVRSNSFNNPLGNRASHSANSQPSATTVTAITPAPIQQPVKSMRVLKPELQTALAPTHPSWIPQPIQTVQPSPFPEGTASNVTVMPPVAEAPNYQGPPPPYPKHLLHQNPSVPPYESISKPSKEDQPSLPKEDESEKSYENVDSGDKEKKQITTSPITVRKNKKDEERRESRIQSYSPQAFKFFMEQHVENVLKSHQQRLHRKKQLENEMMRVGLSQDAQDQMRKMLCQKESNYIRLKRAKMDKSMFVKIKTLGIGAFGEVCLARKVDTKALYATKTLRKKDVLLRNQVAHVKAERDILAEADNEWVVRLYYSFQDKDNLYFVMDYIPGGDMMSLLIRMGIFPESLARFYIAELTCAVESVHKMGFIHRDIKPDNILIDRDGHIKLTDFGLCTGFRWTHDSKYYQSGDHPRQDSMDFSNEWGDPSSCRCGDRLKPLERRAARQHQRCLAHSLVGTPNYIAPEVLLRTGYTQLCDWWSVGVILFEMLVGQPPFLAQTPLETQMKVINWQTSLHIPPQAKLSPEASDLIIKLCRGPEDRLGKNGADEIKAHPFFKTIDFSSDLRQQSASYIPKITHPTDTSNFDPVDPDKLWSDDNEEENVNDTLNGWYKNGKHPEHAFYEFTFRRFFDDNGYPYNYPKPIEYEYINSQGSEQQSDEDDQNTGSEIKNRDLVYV
Kind of assay: Inhibition of LATS1 Lys2 labeling site in human A-375 cells at 0.05 uM by KiNativ Profiling analysis relative to control. The class given is cell-based.

Assay [8] concerns the target Serine/threonine-protein kinase PAK 1 (Homo sapiens) (UniProt Q13153). The experiment in a line: Inhibition of PAK1 (unknown origin) at 10 uM by Ambit Kinomescan binding assay.
Assay [9] concerns the target T2, Mitogen-activated protein kinase kinase kinase 2 (Homo sapiens) (UniProt Q9Y2U5).
T2 sequence (whole entry): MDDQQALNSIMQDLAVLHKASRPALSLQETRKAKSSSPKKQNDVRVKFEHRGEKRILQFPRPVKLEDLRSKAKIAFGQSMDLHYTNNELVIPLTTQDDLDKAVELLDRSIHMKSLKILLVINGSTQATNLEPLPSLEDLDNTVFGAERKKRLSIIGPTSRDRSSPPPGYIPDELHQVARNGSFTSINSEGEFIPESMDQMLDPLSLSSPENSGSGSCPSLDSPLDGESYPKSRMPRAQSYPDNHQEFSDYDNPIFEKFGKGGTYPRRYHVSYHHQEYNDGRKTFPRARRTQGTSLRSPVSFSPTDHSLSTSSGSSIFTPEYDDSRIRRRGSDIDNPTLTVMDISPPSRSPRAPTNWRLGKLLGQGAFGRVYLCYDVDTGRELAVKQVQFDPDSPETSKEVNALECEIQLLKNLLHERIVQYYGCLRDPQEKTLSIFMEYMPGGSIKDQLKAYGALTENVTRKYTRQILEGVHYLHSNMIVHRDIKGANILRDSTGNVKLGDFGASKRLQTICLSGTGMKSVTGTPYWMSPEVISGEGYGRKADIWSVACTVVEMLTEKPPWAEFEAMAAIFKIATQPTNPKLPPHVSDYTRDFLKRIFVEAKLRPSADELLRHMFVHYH
Kind of assay: Inhibition of MAP3K2 Lys1 labeling site in human Huh-7 cell lysate at 1 uM by KiNativ Profiling analysis relative to control. The class given is subcellular.

Broadly, the inhibition is the drop in the measured response relative to a control, in per cent. In general, residual activity refers to what remains of the control signal, in per cent. A lower residual activity goes with little activity left.

SMILES strings stand for the structures. Active and inactive are the calls of the source. No cut-off for these calls is given here.

Chain of Phosphatidylinositol 4,5-bisphosphate 3-kinase catalytic subunit alpha isoform (Homo sapiens) (P42336 whole entry, canonical isoform): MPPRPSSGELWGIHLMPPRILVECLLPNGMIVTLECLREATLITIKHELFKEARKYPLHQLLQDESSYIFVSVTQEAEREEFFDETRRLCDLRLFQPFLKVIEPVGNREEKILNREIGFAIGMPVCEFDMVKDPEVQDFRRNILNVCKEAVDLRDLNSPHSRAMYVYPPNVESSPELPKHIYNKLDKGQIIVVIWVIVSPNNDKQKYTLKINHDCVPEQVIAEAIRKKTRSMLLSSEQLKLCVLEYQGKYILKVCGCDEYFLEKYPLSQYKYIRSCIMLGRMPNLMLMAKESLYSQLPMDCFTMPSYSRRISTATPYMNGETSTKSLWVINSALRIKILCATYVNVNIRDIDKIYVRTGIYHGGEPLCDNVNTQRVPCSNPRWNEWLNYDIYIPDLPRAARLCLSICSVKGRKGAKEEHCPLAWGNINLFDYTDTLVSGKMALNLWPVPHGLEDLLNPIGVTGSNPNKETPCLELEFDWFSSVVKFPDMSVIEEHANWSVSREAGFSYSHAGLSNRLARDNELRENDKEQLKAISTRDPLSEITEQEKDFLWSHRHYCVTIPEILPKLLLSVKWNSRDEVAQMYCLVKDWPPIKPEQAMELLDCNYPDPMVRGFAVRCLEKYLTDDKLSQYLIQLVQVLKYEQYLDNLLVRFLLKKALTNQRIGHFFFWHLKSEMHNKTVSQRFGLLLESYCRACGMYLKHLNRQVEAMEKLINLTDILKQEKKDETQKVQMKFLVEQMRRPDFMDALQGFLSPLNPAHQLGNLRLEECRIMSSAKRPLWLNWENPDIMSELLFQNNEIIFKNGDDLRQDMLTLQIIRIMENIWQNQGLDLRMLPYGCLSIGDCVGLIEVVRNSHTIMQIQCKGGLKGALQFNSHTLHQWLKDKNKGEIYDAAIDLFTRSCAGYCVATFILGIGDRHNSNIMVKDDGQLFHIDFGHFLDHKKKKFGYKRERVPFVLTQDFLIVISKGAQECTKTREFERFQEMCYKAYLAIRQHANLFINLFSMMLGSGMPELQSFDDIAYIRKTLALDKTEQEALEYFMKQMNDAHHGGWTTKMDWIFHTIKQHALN
Chain of Cyclin-dependent kinase-like 1 (Homo sapiens) (Q00532 whole entry): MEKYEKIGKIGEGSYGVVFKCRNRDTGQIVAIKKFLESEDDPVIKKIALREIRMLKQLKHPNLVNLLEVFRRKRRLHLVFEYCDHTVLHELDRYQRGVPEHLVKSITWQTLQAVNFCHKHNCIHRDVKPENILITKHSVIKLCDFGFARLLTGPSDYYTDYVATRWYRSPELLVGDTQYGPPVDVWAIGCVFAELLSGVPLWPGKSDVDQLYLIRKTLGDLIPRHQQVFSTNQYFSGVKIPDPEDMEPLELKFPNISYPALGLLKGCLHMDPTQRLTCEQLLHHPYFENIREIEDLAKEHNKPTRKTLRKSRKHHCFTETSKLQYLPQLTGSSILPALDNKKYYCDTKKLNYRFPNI
Chain of Serine/threonine-protein kinase PAK 1 (Homo sapiens) (Q13153 whole entry, looked up): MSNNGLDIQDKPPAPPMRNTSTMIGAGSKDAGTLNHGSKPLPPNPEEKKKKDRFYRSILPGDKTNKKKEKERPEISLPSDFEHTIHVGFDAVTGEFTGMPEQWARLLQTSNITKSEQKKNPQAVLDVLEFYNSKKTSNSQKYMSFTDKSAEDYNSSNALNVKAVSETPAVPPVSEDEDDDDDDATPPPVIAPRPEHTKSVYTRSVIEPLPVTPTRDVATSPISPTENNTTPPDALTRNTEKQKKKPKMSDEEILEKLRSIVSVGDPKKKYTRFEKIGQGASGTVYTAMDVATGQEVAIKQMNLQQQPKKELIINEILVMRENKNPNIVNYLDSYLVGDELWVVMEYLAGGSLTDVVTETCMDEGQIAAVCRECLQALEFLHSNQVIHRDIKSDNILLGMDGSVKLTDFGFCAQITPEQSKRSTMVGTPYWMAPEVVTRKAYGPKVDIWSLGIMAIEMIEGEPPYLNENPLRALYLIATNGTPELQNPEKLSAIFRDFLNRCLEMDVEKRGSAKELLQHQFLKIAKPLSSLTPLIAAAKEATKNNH
Chain of STE20-like serine/threonine-protein kinase (Homo sapiens) (Q9H2G2 whole entry, looked up, canonical isoform): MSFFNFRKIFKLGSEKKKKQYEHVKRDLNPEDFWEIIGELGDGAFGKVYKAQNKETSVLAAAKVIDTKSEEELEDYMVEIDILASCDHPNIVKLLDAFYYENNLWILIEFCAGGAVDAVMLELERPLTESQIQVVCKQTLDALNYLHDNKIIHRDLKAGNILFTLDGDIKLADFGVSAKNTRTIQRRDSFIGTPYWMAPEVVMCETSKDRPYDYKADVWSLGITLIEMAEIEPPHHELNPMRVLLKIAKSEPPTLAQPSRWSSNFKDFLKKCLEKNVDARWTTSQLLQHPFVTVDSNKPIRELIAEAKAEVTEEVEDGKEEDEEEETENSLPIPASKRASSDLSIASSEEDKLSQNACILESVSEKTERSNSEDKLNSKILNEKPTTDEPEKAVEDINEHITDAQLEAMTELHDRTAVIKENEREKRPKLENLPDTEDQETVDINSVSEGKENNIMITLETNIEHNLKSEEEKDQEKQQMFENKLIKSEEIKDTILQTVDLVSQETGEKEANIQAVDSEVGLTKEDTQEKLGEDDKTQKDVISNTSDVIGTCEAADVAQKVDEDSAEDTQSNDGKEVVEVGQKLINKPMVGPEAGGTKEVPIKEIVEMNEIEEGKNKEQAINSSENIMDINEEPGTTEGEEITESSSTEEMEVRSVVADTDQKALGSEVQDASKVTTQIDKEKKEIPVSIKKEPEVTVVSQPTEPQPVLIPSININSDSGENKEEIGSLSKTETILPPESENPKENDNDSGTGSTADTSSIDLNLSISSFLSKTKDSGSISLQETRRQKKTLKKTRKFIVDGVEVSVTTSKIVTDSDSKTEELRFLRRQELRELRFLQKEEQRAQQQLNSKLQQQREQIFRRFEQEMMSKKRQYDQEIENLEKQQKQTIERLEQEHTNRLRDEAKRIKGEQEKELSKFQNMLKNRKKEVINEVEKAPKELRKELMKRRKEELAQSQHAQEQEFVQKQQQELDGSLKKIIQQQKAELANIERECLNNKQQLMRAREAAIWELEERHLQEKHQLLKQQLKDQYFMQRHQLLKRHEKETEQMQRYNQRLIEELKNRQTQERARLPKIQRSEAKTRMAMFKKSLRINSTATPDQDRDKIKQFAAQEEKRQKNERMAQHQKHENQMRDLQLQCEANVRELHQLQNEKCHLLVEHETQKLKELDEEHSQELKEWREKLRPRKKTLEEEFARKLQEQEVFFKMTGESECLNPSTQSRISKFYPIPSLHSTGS

As to `CCN1CCN(Cc2ccc(NC(=O)c3ccc(C)c(/C=C/c4cnc5[nH]ccc5c4OC)c3)cc2C(F)(F)F)CC1`, the inhibition in [1] is 13%; in [2] it was 34.5%; in assay [3] it was 21.3%. Moreover, the residual activity is 100% in assay [4] and 3.7% in assay [5].
As to `CCN1CCN(Cc2ccc(NC(=O)c3ccc(C)c(Oc4ccnc5[nH]ccc45)c3)cc2C(F)(F)F)CC1`, the inhibition in assay [6] was found to be 2.3%; in assay [7] it was 14.5%. Also, in assay [8], the inhibition result was “inactive”.
Consider `CNc1cc(Oc2cc(C(=O)Nc3cc(N4CCN(C)CC4)cc(C(F)(F)F)c3)ccc2C)ncn1`, for which the inhibition in assay [9] is 11%.

These data come from ChEMBL document CHEMBL5696442, “Discovery of type II inhibitors of TGFβ-activated kinase 1 (TAK1) and mitogen-activated protein kinase kinase kinase kinase 2 (MAP4K2)” (J Med Chem, 2015).
